Assay results of several laboratories.
Each line is one published result; the experiments were not run side by side.
Target: Serine/threonine-protein kinase STK11 (STK11, Homo sapiens, UniProt Q15831)
Sequence (Q15831 1-433, as in one of the studies): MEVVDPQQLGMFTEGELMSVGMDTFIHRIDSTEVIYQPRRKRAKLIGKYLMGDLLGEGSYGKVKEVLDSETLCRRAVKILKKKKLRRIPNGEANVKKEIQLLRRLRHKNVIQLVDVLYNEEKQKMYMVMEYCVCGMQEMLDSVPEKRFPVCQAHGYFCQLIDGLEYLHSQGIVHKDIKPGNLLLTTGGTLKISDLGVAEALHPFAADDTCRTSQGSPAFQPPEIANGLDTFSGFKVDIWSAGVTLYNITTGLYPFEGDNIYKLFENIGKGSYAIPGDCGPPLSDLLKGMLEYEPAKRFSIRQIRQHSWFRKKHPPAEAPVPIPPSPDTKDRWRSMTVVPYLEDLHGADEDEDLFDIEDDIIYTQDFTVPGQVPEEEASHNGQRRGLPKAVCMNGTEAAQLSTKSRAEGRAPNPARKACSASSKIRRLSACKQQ

Structure (SMILES) | observed | action | method | tested at | endpoint | result
Cc1ccc(-n2nc(C(C)(C)C)cc2NC(=O)Nc2ccc(OCCN3CCOCC3)c3ccccc23)cc1 | enzyme activity | inhibitor | – | 10 µM | inhibition | 10%
CS(=O)(=O)c1cc(C2(NC(=O)c3cncc4c3cnn4-c3ccc(F)cc3)CC2)ccn1 | cell-free assay | – | competition with immobilised ligand | 1 µM | remaining binding | 100%
O=C(Nc1cnn(-c2csc(C(=O)NC3COC3)c2)c1)Nc1ccccc1Cl | enzyme activity | inhibitor | – | 5 µM | remaining activity | 118%
O=c1nc(-c2ccccn2)sc2ccccc12 | binding | – | competition with immobilised ligand | 1 µM | remaining binding | 79%
CCCS(=O)(=O)Nc1ccc(F)c(C(=O)c2c[nH]c3ncc(-c4ccc(Cl)cc4)cc23)c1F | enzyme activity | inhibitor | – | 1 µM | inhibition | < 10%
CCN(CC)CCNC(=O)c1c(C)[nH]c(/C=C2\C(=O)Nc3ccc(F)cc32)c1C | enzyme activity | inhibitor | – | 0.3 µM | inhibition | -11%
CNCc1ccccc1-c1csc([C@H](C)Nc2nc(C)nc3cc(OC)c(OC)cc23)c1 | cell-free assay | – | competition with immobilised ligand | 1 µM | remaining binding | 100%
CC(C)c1ccc(NC(=O)c2cccs2)c(-c2nc3ccccc3[nH]c2=O)c1 | enzyme activity | inhibitor | – | 1 µM | activity vs control | 76%
COc1cc2ncnc(Nc3ccc(F)c(Cl)c3)c2cc1OCCCN1CCOCC1 | cell-free assay | – | – | 0.5 µM | remaining signal | 106%
CN1CC(Oc2cnc(C#N)cc2-c2ccn3nc(NC(=O)C4CC4)cc3c2)C1 | enzyme activity | inhibitor | – | 1 µM | inhibition | -2%
CC(C)(O)[C@H]1CC[C@H](Nc2ccc3ncc(-c4cccc(C(F)(F)F)c4)n3n2)CC1 | enzyme activity | inhibitor | – | 1 µM | remaining activity | 90.5%
CC(=O)N1CCC(c2ccc(C(=O)NC3=NCCN3)cc2C(F)(F)F)CC1 | cell-free assay | – | competition with immobilised ligand | 1 µM | remaining binding | 71%
Oc1cccc(-c2nc(N3CCOCC3)c3oc4ncccc4c3n2)c1 | enzyme activity | inhibitor | – | 10 µM | remaining activity | 62%
COc1cc(Cl)c(C(=O)N[C@@H](CN[C@H]2CC[C@@H](N)CC2)Cc2ccc(C#N)cc2)cc1-c1ccc(CN[C@H](C)c2ccc(C)cc2)o1 | enzyme activity | inhibitor | – | 1 µM | remaining activity | 101%
CCC(=O)N[C@H]1CC[C@@H](C(=O)N(C)c2ccc(-c3nc4ccccc4o3)cc2)C1 | cell-free assay | – | competition with immobilised ligand | 1 µM | remaining binding | 100%
CCN(CC)c1ccc(C2=NNC(=O)CC2C)cc1[N+](=O)[O-] (stereo not shown) | enzyme activity | inhibitor | – | 10 µM | remaining activity | 91%
